ChEMBL document CHEMBL1153722, “Design, synthesis, and characterization of peptide-based rab geranylgeranyl transferase inhibitors” (J Med Chem, 2009)
Peptide text beside a SMILES is read from it. * marks the point of attachment. Hydrocinnamoyl = O=C(CCc1ccccc1)*; Undecanoyl = CCCCCCCCCCC(=O)*; Morpholide = C1CN(*)CCO1; NHNH2 = NN*; NHOH = ON*

Organism: Rattus norvegicus
Test: Inhibition of rat recombinant Rab geranylgeranyltransferase at 100 uM in presence of canine Rab7 and rat REP1 NBD-FPP based continuous fluorimetric assay
How it was run: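 Continuous fluorometric assay in 96/384-well format: 3 μM Rab7, 3 μM REP1, 9 μM NBD-FPP and 400 nM RabGGTase, with or without inhibitor. […] IC50 was calculated from three independent measurements.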

SMILES | inhibition [%]
CCCCCCCCCCC(=O)N[C@@H](Cc1ccc(O)cc1)C(=O)N[C@@H](Cc1c[nH]cn1)C(=O)N[C@@H](Cc1ccc(O)cc1)C(N)=O (Undecanoyl-Tyr-His-Tyr-NH2) | 83
CC(C)C[C@H](NC(=O)[C@H](CO)NC(=O)[C@H](Cc1ccccc1)NC(=O)/C=C/c1ccc(F)cc1)C(=O)Nc1nccs1 | 94
NCCCC[C@H](NC(=O)CCc1ccccc1)C(=O)N[C@@H](Cc1c[nH]cn1)C(=O)N[C@@H](CO)C(=O)Nc1ccc(F)cc1F | 96
CCCCCCCCCCC(=O)N[C@@H](Cc1c[nH]cn1)C(=O)N[C@@H](Cc1ccccc1)C(=O)N[C@@H](Cc1ccc(O)cc1)C(=O)NO (Undecanoyl-His-Phe-Tyr-{NHOH}) | 89
NNC(=O)[C@H](CCC(N)=O)NC(=O)[C@H](Cc1ccccc1)NC(=O)CNC(=O)CCc1ccccc1 (Hydrocinnamoyl-Gly-Phe-Gln-NHNH2) | 93
CC(C)(C)Oc1ccc(C[C@H](NC(=O)c2coc(-c3ccccc3)n2)C(=O)NCC(=O)N[C@@H](Cc2ccccc2)C(=O)O)cc1 | 82
COC(=O)[C@H](CCC(=O)O)NC(=O)[C@H](C)NC(=O)[C@@H](NC(=O)c1ccc(-c2ccccc2)cc1)[C@@H](C)O | 101
CC(C)C[C@H](NC(=O)[C@H](CO)NC(=O)[C@H](Cc1ccccc1)NC(=O)CCc1ccccc1)C(=O)OCCCl | 97
CCCCCCCCCCC(=O)N[C@@H](Cc1c[nH]cn1)C(=O)N[C@@H](Cc1c[nH]cn1)C(=O)N[C@@H](Cc1ccc(O)cc1)C(=O)O (Undecanoyl-His-His-Tyr-OH) | 51
CCCCCCCCCCC(=O)N[C@@H](Cc1c[nH]cn1)C(=O)N[C@@H](Cc1ccccc1)C(=O)N[C@@H](Cc1ccc(O)cc1)C(=O)OCCN | 61
CCC/C=C/c1cccc(/C=C/C(=O)N[C@H](Cc2cnc[nH]2)C(=O)N[C@@H](Cc2ccc(O)cc2)C(=O)N[C@@H](Cc2ccccc2)C(=O)O)c1 | 59
O=C(/C=C/c1ccc(F)cc1)N[C@@H](CO)C(=O)N[C@@H](Cc1ccccc1)C(=O)N[C@@H](CO)C(=O)OCCCl | 84
O=C(CNC(=O)[C@@H]1CCCN1C(=O)/C=C/c1ccccc1)N[C@@H](Cc1ccccc1)C(=O)O | 71
O=C(CCc1ccccc1)N[C@@H](CO)C(=O)N[C@@H](Cc1ccccc1)C(=O)N[C@@H](CO)C(=O)N1CCOCC1 (Hydrocinnamoyl-Ser-Phe-Ser-Morpholide) | 94
CON(C)C(=O)[C@H](CC(C)C)NC(=O)[C@H](CO)NC(=O)[C@H](Cc1ccccc1)NC(=O)/C=C/c1ccc(F)cc1 | 71
O=C(N[C@@H](Cc1c[nH]cn1)C(=O)N[C@@H](Cc1ccc(O)cc1)C(=O)N[C@@H](Cc1ccccc1)C(=O)O)OCc1ccc(OCc2ccccc2)cc1 | 53
CCCCCCCCCCOc1ccc(C(=O)N[C@@H](Cc2c[nH]cn2)C(=O)N[C@@H](Cc2c[nH]cn2)C(=O)N[C@@H](CO)C(=O)NCCCn2ccnc2)cc1 | 52
CCCCCCCCCCC(=O)N[C@@H](Cc1ccc(O)cc1)C(=O)N[C@@H](Cc1c[nH]cn1)C(=O)N[C@@H](Cc1c[nH]cn1)C(=O)NCCCCN | 73
NCCOC(=O)[C@H](Cc1ccc(O)cc1)NC(=O)CNC(=O)[C@H](Cc1c[nH]cn1)NC(=O)OCc1ccccc1 | 101
CC[C@H](C)[C@H](NC(=O)/C=C/c1ccc(F)cc1)C(=O)N[C@@H](C)C(=O)N[C@@H](CCC(N)=O)C(=O)O | 83
O=C(CNC(=O)c1coc(-c2ccccc2)n1)N[C@@H](Cc1cn(C(c2ccccc2)(c2ccccc2)c2ccccc2)cn1)C(=O)N[C@@H](Cc1cn(C(c2ccccc2)(c2ccccc2)c2ccccc2)cn1)C(=O)O | 91
CC(C)C[C@H](NC(=O)[C@@H]1CCCN1C(=O)/C=C/c1ccccc1)C(=O)N[C@@H](Cc1ccccc1)C(=O)O | 80
CCCCCCCCCCCCCCCC(=O)N[C@@H](Cc1ccc(O)cc1)C(=O)N[C@@H](Cc1ccc(O)cc1)C(=O)N[C@@H](Cc1ccc(O)cc1)C(=O)OCCCl | 114
